This is a sample that favours compounds with a hit; in the whole collection about 2.6% have one here.
MEKK3 PB1 HTS: MEKK3-MEK5 PB1 interaction, increase or decrease | binding response (% of control), % at 10 µM | AID 1529 | bead-based flow cytometry, Alexa488-MEK5 binding to MEKK3; actives lie on both sides; 0 = blocked by unlabeled MEK5, 100 = vehicle | actives 1.4% (n = 290,000);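 active = binding response more than 3 SD above or below the average of its plate-row segment, actives on both sides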;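 also: Alexa488 bead fluorescence after subtracting the streptavidin-only scavenger bead signal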
Target sequence (Q99759 whole entry, looked up): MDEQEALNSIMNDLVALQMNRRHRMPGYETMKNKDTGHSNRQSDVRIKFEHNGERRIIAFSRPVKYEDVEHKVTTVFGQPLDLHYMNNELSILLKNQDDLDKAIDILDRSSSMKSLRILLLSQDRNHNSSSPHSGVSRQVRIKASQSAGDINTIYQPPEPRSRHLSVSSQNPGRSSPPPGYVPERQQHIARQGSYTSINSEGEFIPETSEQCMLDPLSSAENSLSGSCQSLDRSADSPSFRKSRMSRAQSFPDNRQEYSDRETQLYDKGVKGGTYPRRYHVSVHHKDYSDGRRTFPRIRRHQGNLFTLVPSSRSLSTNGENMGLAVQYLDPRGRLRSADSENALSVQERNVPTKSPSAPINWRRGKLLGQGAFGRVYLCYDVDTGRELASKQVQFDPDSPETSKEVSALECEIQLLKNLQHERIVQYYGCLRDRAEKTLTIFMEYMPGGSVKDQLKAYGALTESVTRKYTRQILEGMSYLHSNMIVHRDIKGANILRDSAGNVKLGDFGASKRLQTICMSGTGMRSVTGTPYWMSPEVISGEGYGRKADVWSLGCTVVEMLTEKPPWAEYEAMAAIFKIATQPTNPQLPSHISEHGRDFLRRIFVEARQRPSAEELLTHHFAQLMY
MEKK2 mut-MEK5: signal of MEK5 binding to mutant human MEKK2 PB1 domain. percent response, % at 10 µM. bead flow cytometry, Alexa488-MEK5 binding to MEKK2 mutant. actives 0.35% (n = 290,000); in the data active = percent response above about 24%, passing the limit was not always enough
Hep lipid drop: hepatic lipid droplet formation modulation. AML12 mouse hepatocytes, oleate lipid droplets, BODIPY imaging. inhibition, % at 6.5 µM. AID 1656. actives 0.4% (n = 240,000);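 active = lipid droplet intensity inhibited by at least 50%, with more than 500 cells counted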
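System: AML12 hepatocytes (mouse). Probe or stimulus: oleic acid at 100 µM to induce lipid droplet formation. Times: overnight treatment with compound plus oleate. Detection: Image-based BODIPY and DAPI two-channel analysis. Evaluation: percent inhibition of filter-corrected integrated lipid droplet intensity per well.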
MEKK2 WT-MEK5: raises or lowers MEK5 binding to wildtype human MEKK2 PB1 domain; binding response (% of control), % at 10 µM; bead flow cytometry, Alexa488-MEK5 binding to MEKK2 WT; actives lie on both sides; AID 1531; actives 1.1% (n = 290,000); Q9Y2U5; in the data active = binding response below about 67% or above about 130%
MEKK2wt confirm: raises or lowers MEK5 binding to wildtype human MEKK2, retest; shares compounds with MEKK3 PB1 HTS; bead flow cytometry, Alexa488-MEK5 binding to MEKK2 WT; actives lie on both sides; binding response (% of control), % at 10 µM; actives 2.4% (n = 5,900); in the data active = binding response below about 16% or above about 210%; inactive = in between
MEKK2mut confirm: signal of MEK5 binding to mutant human MEKK2, retest; shares compounds with MEKK3 PB1 HTS; bead flow cytometry, Alexa488-MEK5 binding to MEKK2 mutant; percent response, % at 10 µM; actives 2% (n = 5,900); AID 1893; in the data active = percent response mostly above about 71%, no sharp cut-off; inactive = mostly below about 38%;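 also: higher means compound restores mutant binding toward wildtype level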
MEKK3 confirm: MEKK3-MEK5 PB1 inhibition, single concentration confirmation; shares compounds with MEKK3 PB1 HTS; binding response (% of control), % at 10 µM; bead flow cytometry, Alexa488-MEK5 binding to MEKK3; active compounds read low; actives 1.8% (n = 5,900); AID 1894;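 active = binding response below 72% of control, or above a set upper limit, though filed actives all read lower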;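 also: 100% = DMSO only wells and 0% = binding blocked by excess unlabeled MEK5; lower values mean stronger disruption of MEK5 binding to MEKK3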
* hit, by the source's call; nt = no result given; [ ] = another dose, or the depositor's remark.

SMILES | MEKK3 PB1 HTS | MEKK2 mut-MEK5 | Hep lipid drop | MEKK2 WT-MEK5 | MEKK2wt confirm | MEKK2mut confirm | MEKK3 confirm
C=CCc1c(C)nc2c(OC)cccc2c1Cl | 131* | -1 | -1 | 111 | 103 | -2 | 100
CCOC(=O)c1c(-c2ccc(OC)cc2)csc1/N=C/C1C(=O)CCCC1=O | 100 | -5 | 13 | 95 | nt | nt | nt
Fc1ccccc1-c1csc(=Nc2cccnc2)n1CCCn1ccnc1 | 137* | 3 | -13 | 102 | 114 | 19 | 104
COc1ccc2[nH]cc(CCNS(=O)(=O)Cc3ccccc3)c2c1 | 97 | -10 | 4 | 88 | nt | nt | nt
Cc1cccc(NCc2ccc(N(C)C)cc2)n1 | 99 | 8 | 14 | 106 | nt | nt | nt
CC(C)C(NC(=S)NCc1ccccc1)C(=O)O (configuration not stated) | 34*[inhibitor] | -10 | 2 | 43*[inhibitor] | 95 | -2 | 98
CC(=O)c1cccc(NC2c3ccccc3C(=O)N2Cc2ccco2)c1 (configuration not stated) | 134* | 30 | -1 | 119 | 93 | -3 | 93
CC(=O)Nc1ccc(S(=O)(=O)N2CCN(Cc3cccc([N+](=O)[O-])c3)CC2)cc1 | 99 | -1 | -7 | 98 | nt | nt | nt
CC(C)c1csc(CN2CCCC(CNC(=O)c3cccc4ccccc34)C2)n1 (configuration not stated) | 103 | 4 | nt | 108 | nt | nt | nt
CCSC1=NCCN1S(=O)(=O)c1ccccc1 | 50*[inhibitor] | -16 | 1 | 58 | 103 | -2 | 106
COc1cc(/C=C(/NC(=O)c2ccccc2)C(=O)N2CCN(C)CC2)c([N+](=O)[O-])cc1OC | 130* | 4 | 33 | 105 | 107 | 5 | 103
C#CCn1c(=O)cc(C)c2ccccc21 | 103 | 1 | -1 | 103 | nt | nt | nt
CCOc1ccc(N(Cc2cc3cc(C)ccc3[nH]c2=O)S(=O)(=O)c2ccccc2)cc1 | 101 | 4 | -25 | 97 | nt | nt | nt
CCOc1cc(CNCCc2ccc(S(N)(=O)=O)cc2)ccc1OCc1ccc(Cl)cc1 | 110 | 46* | nt | 214* | 183 | 37 | 105
Cc1nonc1OCCNCc1c(C(=O)N2CCCCCCC2)nc2ccc(Cl)cn12 | 104 | 13 | -3 | 108 | nt | nt | nt
Cc1ccc(SC[C@H](Cc2ccccc2)N2CCN(CCc3ccccc3)CCC2=O)cc1 | 86 | 8 | -47 | 142* | 124 | 37 | 105
CN1CCN(C(=O)/C(=C\c2cccs2)NC(=O)c2ccco2)CC1 | 134* | 0 | 5 | 108 | 107 | 7 | 107
CCCCN(CC)C(=O)Cc1ccc(Br)cc1 | 128* | 0 | -21 | 105 | 95 | 5 | 104
CC(C)(C)c1ccc(CNc2ccc([N+](=O)[O-])cn2)cc1 | 145* | 3 | -1 | 118 | 106 | 1 | 106
Cn1c(NC(=O)C[n+]2cc(-c3ccc(Cl)cc3)n3c2CCC3)cc(=O)n(C)c1=O | 95 | -1 | 0 | 94 | nt | nt | nt
Cc1ccc(NC(=O)COc2ccccc2C(=O)Nc2ccccc2)cc1Cl | 103 | 68* | -18 | 146* | 138 | 12 | 106
OC(CNCC1CCCO1)Cn1c2ccccc2c2ccccc21 (configuration not stated) | 101 | 7 | nt | 112 | nt | nt | nt
Cc1ccc2c(Cl)c(C)c(N3CCCCC3)nc2n1 | 131* | 1 | -2 | 105 | 106 | 3 | 106
COc1cc(C(=O)N/C(=C\c2cn(C)c3ccccc23)C(=O)NCCN2CCOCC2)cc(OC)c1OC | 99 | -3 | -77 | 102 | nt | nt | nt
CCc1ccc(/C(C)=N/NS(=O)(=O)c2ccc(OC)cc2)s1 | 102 | 4 | -4 | 101 | nt | nt | nt
SMILES | MEKK3 PB1 HTS | MEKK2 mut-MEK5 | Hep lipid drop | MEKK2 WT-MEK5 | MEKK2wt confirm | MEKK2mut confirm | MEKK3 confirm
CCc1ccc(NC(=O)C/C(C)=N/NC(=O)OCc2ccc(OC)cc2)cc1 | 136* | 1 | -1 | 107 | 101 | 0 | 100
c1ccc(CNc2nc(NCc3ccccc3)c3ccccc3n2)cc1 | 106 | 140* | -16 | 262* | 256* | 116* | 113
CCCN1C(=O)/C(=C/c2ccc3c(c2)OCO3)NC1=S | 103 | 0 | -16 | 96 | nt | nt | nt
O=C(NNC(=S)Nc1ccccc1)c1ccccc1[N+](=O)[O-] | 5.0*[inhibitor] | -18 | 4 | 7.0*[inhibitor] | 109 | 3 | 103
COc1cccc(NC(=O)CCN2C(=O)c3ccccc3Sc3ncccc32)c1 | 97 | 2 | -4 | 101 | nt | nt | nt
O=C(Nc1nn[nH]n1)c1cc(-c2ccc(Cl)c(Cl)c2Cl)nc2ccccc12 | 104 | 12 | 2 | 139* | 86 | -9 | 89
CSc1nc(Cl)cc(N(CCO)CCO)n1 | 103 | 25* | nt | 105 | 96 | 0 | 101
CCN(C(=O)CSc1nnnn1-c1ccccc1)c1c(N)n(Cc2ccccc2)c(=O)[nH]c1=O | 67*[inhibitor] | 0 | -18 | 99 | 105 | 7 | 108
N#Cc1sc2nc(-c3ccccc3)cc(-c3ccco3)c2c1N | 95 | -1 | 4 | 89 | nt | nt | nt
Cc1csc(NC(=O)c2sc3nc(-c4cccs4)ccc3c2N)n1 | 90 | -9 | 6 | 66*[inhibitor] | 87 | 5 | 100
Cc1cccc(NC(=O)N2CCC(NC(=O)c3ccco3)CC2)c1 | 95 | -10 | -2 | 91 | nt | nt | nt
Cc1ccc(C(=O)NCCNC(=O)Cc2ccccc2)cn1 | 98 | 4 | -17 | 97 | nt | nt | nt
Cc1ccc(C(=O)N2CCN(Cc3ccc4c(c3)OCO4)CC2)cc1[N+](=O)[O-] | 99 | -1 | -1 | 97 | nt | nt | nt
C#CCOCCOCCOCCNc1nc(N2CCN(C(=O)[C@H](Cc3cc4ccccc4[nH]3)n3cc([C@@H](N)C(C)CC)nn3)CC2)nc(N2CCN(C(=O)[C@H](Cc3cc4ccccc4[nH]3)n3cc([C@@H](N)CC(C)C)nn3)CC2)n1 (some centres not stated) | 99 | 13 | 14 | 205* | 249* | 76* | 109
